How the values were obtained:
[1] = test system: MV4-11; assay: Cytotoxicity against human MV4-11 cells assessed as reduction in cell viability incubated for 24 hrs by celltiter-glo assay; format: functional, cell-based; conditions: MV4-11, 24 h
Method in brief: (§1)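 MV4;11 cells (WT or CASP1−/−), grown in RPMI 1640 with 10% FBS at 37 °C, 5% CO2, plated 2000 cells/well, dosed by pintool across 100 μM to 15.2 nM in three-fold steps for 24 h. Viability by CellTiter-Glo luminescence after 2 min shaking and 10 min at 25 °C. IC50 as mean ± SEM of three biological replicates.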

[2] = test system: MV4-11; assay: Cytotoxicity against human MV4-11 cells assessed as reduction in cell viability at 0.015 to 100 uM incubated for 24 hrs by celltiter-glo assay; format: functional; conditions: dose 0.015-100 µM; method in brief: as §1
[3] = test system: MV4-11; assay: Cytotoxicity against CASP1 knockout human MV4-11 cells assessed as reduction in cell viability at 0.015 to 100 uM incubated for 24 hrs by celltiter-glo assay; format: functional; conditions: dose 0.015-100 µM; method in brief: as §1

Row | Structure (SMILES) | IC50 [1] [µM] | Activity [2] [%] | Activity [3] [%]
1 | CC(C)C[C@H](NC(=O)[C@@H]1CCCN1C(=O)[C@@H](O)[C@H](N)CC(C)C)C(N)=O | > 100 |  | 
2 | CC(C)C[C@@H](N)[C@H](O)C(=O)N1CCC[C@H]1C(N)=O | 17 | 35 | 96
3 | CCCC[C@@H](N)[C@H](O)C(=O)N1CCC[C@H]1C(=O)OC | 11 | 20 | 98
4 | COC(=O)[C@@H]1CCCN1C(=O)[C@@H](O)[C@H](N)C12CC3CC(CC(C3)C1)C2 | > 100 | 83 | 98
5 | CC(C)C[C@H](NC(=O)[C@@H]1CCCN1C(=O)[C@@H](O)[C@H](N)CC(C)C)C(=O)NCCc1ccc(-c2ccccc2)cc1 | 0.65 |  | 
6 | COC(=O)[C@@H]1CCCN1C(=O)[C@@H](O)[C@H](N)C1CC1 | > 100 | 85 | 102
7 | COC(=O)[C@H](CC(C)C)NC(=O)[C@@H](O)[C@H](N)CC(C)C | 19 | 30 | 12
8 | CC(C)C[C@H](NC(=O)[C@@H]1CCCN1C(=O)[C@@H](O)[C@H](N)CC(C)C)C(=O)NCCc1ccc2ccccc2c1 | 0.43 |  | 
9 | COC(=O)[C@@H]1CCCN1C(=O)[C@@H](O)[C@H](N)c1ccccc1 | 15 | 32 | 97
10 | CONC(=O)[C@@H]1CCCN1C(=O)[C@@H](O)[C@H](N)CC(C)C | > 100 | 95 | 103
11 | CC(C)C[C@H](NC(=O)[C@@H]1CCCN1C(=O)[C@@H](O)[C@H](N)CC(C)C)C(=O)NS(=O)(=O)N(C)C | > 100 |  | 
12 | COC(=O)[C@@H]1CCCN1C(=O)[C@@H](O)[C@H](N)CCC(F)(F)F | > 100 | 68 | 100
13 | CC(C)C[C@H](NC(=O)[C@@H]1CCCN1C(=O)[C@@H](O)[C@H](N)CC(C)C)C(=O)NCCF | 3 |  | 
14 | CC(C)CCNC(=O)[C@H](CC(C)C)NC(=O)[C@@H]1CCCN1C(=O)[C@@H](O)[C@H](N)CC(C)C | 1 |  | 
15 | CC(C)C[C@@H](N)[C@H](O)C(=O)N1CCC[C@H]1c1nnn[nH]1 | > 100 | 85 | 95
16 | COC(=O)[C@@H]1CCCN1C(=O)[C@@H](O)[C@H](N)C(C)C | 46 | 23 | 104
17 | COC(=O)[C@@H]1CCCN1C(=O)[C@@H](O)[C@@H](N)c1ccco1 | 14 | 23 | 71
18 | COC(=O)[C@@H]1CCCN1C(=O)[C@@H](O)[C@H](N)c1ccc2ccoc2c1 | 60 | 44 | 85
19 | CC(C)C[C@H](NC(=O)[C@@H]1CCCN1C(=O)[C@@H](O)[C@H](N)CC(C)C)C(=O)N1CCC1 | > 100 |  | 
20 | COC(=O)[C@@H]1CCCN1C(=O)[C@@H](O)[C@H](N)CCCCO | > 100 | 87 | 92
21 | CC(C)CCNC(=O)[C@@H]1CCCN1C(=O)[C@@H](O)[C@H](N)CC(C)C | 15 | 20 | 92
22 | COC(=O)[C@@H]1CCCN1C(=O)[C@@H](O)[C@@H](N)c1cccs1 | 10 | 22 | 71
23 | COC(=O)[C@@H]1C[C@H](C)CN1C(=O)[C@@H](O)[C@H](N)CC(C)C | 5.6 | 10 | 96
24 | COC(=O)[C@@H]1CCCN1C(=O)[C@@H](O)[C@H](N)Cc1ccccc1 | > 100 | 73 | 97
25 | CC(C)C[C@H](NC(=O)[C@@H]1CCCN1C(=O)[C@@H](O)[C@H](N)CC(C)C)C(=O)N(C)C | 8.2 |  | 
26 | CONC(=O)[C@H](CC(C)C)NC(=O)[C@@H]1CCCN1C(=O)[C@@H](O)[C@H](N)CC(C)C | > 100 |  | 
27 | CC(C)C[C@H](NC(=O)[C@@H]1CCCN1C(=O)[C@@H](O)[C@H](N)CC(C)C)C(=O)NC(C)(C)C | 7.3 |  | 
